Results published in article PMC9128166 (Cancer Science, 2022).
“And” between values parts separate entries of the source, which are not always exact repeats. Equal entries are not always repeated. “Also recorded” adds a separate entry of the source. Where two headings read alike, the source gives them in different places.

How the values were obtained:
[1] = system: relapsed or refractory diffuse large B‐cell lymphoma; test: Investigator-assessed response; format: in vivo, Japanese patients
Method in brief: (§1)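 Investigator-assessed response by Lugano criteria in the full analysis set (all treated patients). Patients received 10 or 20 mg QD orally for 8 weeks, then the same dose QW. CT, FDG-PET or PET-CT was chosen by subtype, using the same technique as at screening. Scans ran every 8 weeks through week 24, every 12 weeks through week 96, then every 24 weeks until progression.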

[2] = Dose-limiting toxicity / MTD, 3 + 3 dose escalation and expansion; format: in vivo, Japanese patients
Method in brief: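 Oral test compound in Japanese patients: once daily for 8 weeks, then the same dose weekly; starting dose 10 mg QD. Patients were hospitalised for the 28-day DLT period. DLTs were graded by NCI CTCAE v4.03. MTD was one level below the dose with DLT in ≥2 of 6 patients, with 3 added patients to confirm.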

[3] = cited from earlier work
[4] = format: in vivo, Japanese patients
[5] = system: relapsed or refractory marginal zone lymphoma; test: Investigator-assessed response; format: in vivo, Japanese patients
Method in brief: as §1

[6] = Parsaclisib exposure and patient disposition; format: in vivo, Japanese patients
Method in brief: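 Safety population: all enrolled patients given ≥1 dose. Regimen was 10 or 20 mg QD for 8 weeks, then QW, until progression, death, unacceptable toxicity or consent withdrawal. AEs were graded by NCI CTCAE v4.03. Treatment duration (d) = last dose − first dose + 1. QW-period duration (wk) = ceiling[(last dose − first QW dose + 1)/7]. Interruptions and reductions were tallied by dosing period.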

[7] = previous studies, patients with NHL
[8] = Any postbaseline abnormality, N = 17
[9] = Worst grade postbaseline Grade 3, N = 17
[10] = Worst grade postbaseline Grade 4, N = 17
[11] = among 16 patients with grade 0 at baseline
[12] = two responders with MZL, individual values

CCOc1c([C@H](C)n2nc(C)c3c(N)ncnc32)cc(Cl)c(F)c1[C@@H]1CNC(=O)C1 [parsaclisib]
BOR, CMR/CR ([1]; DLBCL (n = 6)): 0 (0.0) n (%) | BOR, NMR/SD ([1]; DLBCL (n = 6)): 1 (16.7) n (%) | BOR, PMD/PD ([1]; DLBCL (n = 6)): 3 (50.0) n (%) | BOR, PMR/PR ([1]; DLBCL (n = 6)): 1 (16.7) n (%) | Objective response ([1]; DLBCL (n = 6)): 1 (16.7) n (%) | BOR, Not assessed ([1]; DLBCL (n = 6), no postbaseline response data available): 1 (16.7) n (%) | ORR ([1]; DLBCL, 1 of 6 patients (partial response)): 16.7% | observed PFS ([1]; one responder with DLBCL): 13.8 months | observed response duration ([1]; one responder with DLBCL): 12.2 months | MTD ([2]; 20 mg QD for 8 weeks followed by 20 mg QW): not considered to have exceeded the MTD; also recorded: the criteria for MTD was not exceeded | DLTs during dose expansion ([2]; 20‐mg dose level, QD schedule): grade 3 febrile neutropenia on day 28 and grade 4 neutropenia on day 14 (each in 1 patient); also recorded: two DLTs occurred in one patient each | DLTs during the 28‐day DLT observation period ([2]; dose‐escalation phase, 10‐mg (n = 3) or 20‐mg (n = 3) dose level): No DLTs | decreases in neutrophil count to grade 3 or 4 ([3]; previous studies, patients with FL or MZL): 13–14% | ALT elevation [3, 7]: 13–26% | AST elevation [3, 7]: 17–23% | cough (TEAE) ([3]; primarily Western populations): 17–22% | nausea (TEAE) ([3]; primarily Western populations): 14–26% | pyrexia (TEAE) ([3]; primarily Western populations): 13–17% | rash (TEAE) ([3]; primarily Western populations): 14–22% | diarrhea (TEAE) ([3]; prior studies, primarily Western populations): 20–44% | treatment‐emergent new or worsening decreased neutrophils to grade 3 or 4 ([4]; 5 of 17 patients, all during first 8 weeks): 29.4% | Alanine aminotransferase (increased) [4, 8]: 7 (41.2) n (%) | Albumin (decreased) [4, 8]: 9 (52.9) n (%) | Alkaline phosphatase (increased) [4, 8]: 7 (41.2) n (%) | Aspartate aminotransferase (increased) [4, 8]: 7 (41.2) n (%) | Calcium (decreased) [4, 8]: 8 (47.1) n (%) | Creatinine (increased) [4, 8]: 17 (100.0) n (%) | Leukocytes (decreased) [4, 8]: 9 (52.9) n (%) | Neutrophils (decreased) [4, 8]: 12 (70.6) n (%) | Platelets (decreased) [4, 8]: 7 (41.2) n (%) | Potassium (increased) [4, 8]: 5 (29.4) n (%) | Sodium (decreased) [4, 8]: 5 (29.4) n (%) | Alanine aminotransferase (increased) [4, 9]: 0 (0.0) n (%) | Albumin (decreased) [4, 9]: 0 (0.0) n (%) | Alkaline phosphatase (increased) [4, 9]: 0 (0.0) n (%) | Aspartate aminotransferase (increased) [4, 9]: 0 (0.0) n (%) | Calcium (decreased) [4, 9]: 0 (0.0) n (%) | Creatinine (increased) [4, 9]: 0 (0.0) n (%) | Leukocytes (decreased) [4, 9]: 0 (0.0) n (%) | Neutrophils (decreased) [4, 9]: 4 (23.5) n (%) | Platelets (decreased) [4, 9]: 0 (0.0) n (%) | Potassium (increased) [4, 9]: 0 (0.0) n (%) | Sodium (decreased) [4, 9]: 0 (0.0) n (%) | Alanine aminotransferase (increased) [4, 10]: 0 (0.0) n (%) | Albumin (decreased) [4, 10]: 0 (0.0) n (%) | Alkaline phosphatase (increased) [4, 10]: 0 (0.0) n (%) | Aspartate aminotransferase (increased) [4, 10]: 0 (0.0) n (%) | Calcium (decreased) [4, 10]: 0 (0.0) n (%) | Creatinine (increased) [4, 10]: 0 (0.0) n (%) | Leukocytes (decreased) [4, 10]: 0 (0.0) n (%) | Neutrophils (decreased) [4, 10]: 1 (5.9) n (%) | Platelets (decreased) [4, 10]: 0 (0.0) n (%) | Potassium (increased) [4, 10]: 0 (0.0) n (%) | Sodium (decreased) [4, 10]: 0 (0.0) n (%) | shifts to increased ALT, grade 1 [4, 11]: 5 patients | shifts to increased ALT, grade 2 [4, 11]: 2 patients | shifts to increased AST, grade 1 [4, 11]: 7 patients | treatment‐emergent elevations of ALT or AST to grade 3 or 4 ([4]; human, in vivo): No treatment‐emergent worsening in aminotransferase elevations to grade 3 or 4; also recorded: no treatment‐emergent elevations of ALT or AST to grade 3 or 4 | elevation in ALT ([4]; shifts to grade 1 or 2): 41.2% | elevation in AST ([4]; shifts to grade 1 or 2): 41.2% | BOR, CMR/CR ([5]; MZL (n = 2)): 0 (0.0) n (%) | BOR, NMR/SD ([5]; MZL (n = 2)): 0 (0.0) n (%) | BOR, PMD/PD ([5]; MZL (n = 2)): 0 (0.0) n (%) | BOR, PMR/PR ([5]; MZL (n = 2)): 2 (100) n (%) | Objective response ([5]; MZL (n = 2)): 2 (100.0) n (%) | BOR, Not assessed ([5]; MZL (n = 2), no postbaseline response data available): 0 (0.0) n (%) | ORR ([5]; MZL, 2 of 2 patients): 100% | observed PFS [5, 12]: 16.7 months and 22.0 months | observed response duration [5, 12]: 14.8 months and 16.8 months | Patients with dose interruption ([6]; 10 mg QD + 10 mg QW (n = 3)): 2 (66.7) n (%) | Patients with dose reduction ([6]; 10 mg QD + 10 mg QW (n = 3)): 1 (33.3) n (%) | Patients with dose interruption ([6]; 20 mg QD + 20 mg QW (n = 14)): 8 (57.1) n (%) | Patients with dose reduction ([6]; 20 mg QD + 20 mg QW (n = 14)): 4 (28.6) n (%) | patients who discontinued treatment due to AEs / TEAEs ([6]; 2 of 17 patients (varicella zoster infection, pyrexia)): 11.8% | patients requiring a dose reduction ([6]; 5 of 17 patients): 29.4% | patients remaining on study treatment at data cut‐off ([6]; 6 of 17 patients): 35.3% | patients requiring a dose interruption during the treatment period ([6]; 10 of 17 patients): 58.8% | Patients with dose interruption ([6]; Total (N = 17)): 10 (58.8) n (%) | Patients with dose reduction ([6]; Total (N = 17)): 5 (29.4) n (%)
